A short description of data set [1]: Half life in Sprague-Dawley rat at 1 mg/kg, iv. As to conditions: in vivo; call rule not given here. Format: ADME, organism-based.
The target of data set [2] is Voltage-gated inwardly rectifying potassium channel KCNH2 (Homo sapiens, UniProt Q12809). The experiment in a line: Displacement of [3H]-astemizole from human ERG expressed in HEK293 cells after 60 mins by scintillation counting analysis. Type of data set: cell-based. On the technique in general: Displacement assays read how much labelled ligand stays bound in the presence of the test substance.

The target of data set [3] is Voltage-gated L-type calcium channel (Rattus norvegicus, UniProt P22002+Q02485+P27732). Nature of the data set: Binding affinity to rat L-type calcium channel at 1 uM.
The nature of data set [4]: Apparent permeability across apical to basolateral side in human Caco2 cells at 10 uM after 60 mins by LC/MS/MS analysis. To be noted: Caco-2. Format: ADME, cell-based. A digest of the protocol:
(§1)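 Caco-2 monolayer permeability measured in both directions, apical-to-basolateral and basolateral-to-apical. Reported as P_app (×10−⁶ cm/s), given as A−B/B−A pairs.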
(Caco-2 cells form a polarised layer with tight junctions and transporters.)

Data set [5] can be described thus: Drug uptake in Sprague-Dawley rat brain at 3 mg/kg, po measured at 1 hr. As to conditions: read-out: Drug uptake. Type of data set: ADME, organism-based. Summed up: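 Rats dosed orally at 3 mg/kg. Brain drug concentration (μM) measured at 1 h post-dose.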
Data set [6] can be described thus: Oral bioavailability in Sprague-Dawley rat at 10 mg/kg. Format: ADME, organism-based. To be noted: in vivo.
Data set [7] can be described thus: Clearance in Sprague-Dawley rat. As to conditions: in vivo. Format: ADME, organism-based.
A short description of data set [8]: Apparent permeability across basolateral to apical side in human Caco2 cells at 10 uM […] by LC/MS/MS analysis. Format: ADME, cell-based. As to conditions: Caco-2. Summed up: as §1
A short description of data set [9]: Volume of distribution at steady state in Sprague-Dawley rat. To be noted: in vivo, read-out: Vdss. Type of data set: ADME, organism-based.
The subject of data set [10] is Rattus norvegicus. Nature of the data set: Ex vivo histamine H3 receptor occupancy in Sprague-Dawley rat striatum at 3 mg/kg, po measured at 1 hr by autoradiographic analysis. Format: functional. Summed up: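 After a 3 mg/kg oral dose in rats, ex vivo H3 receptor occupancy was determined by autoradiography at 1 h. Values are mean ± SD.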
Data set [11] in a line: Half life in human. Type of data set: ADME, organism-based. To be noted: in vivo. A digest of the protocol: (§2)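 Humans given single oral doses. Time to peak plasma concentration and mean t1/2 were determined across the dose range (10–400 mg).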
The species entered for a further data set is Homo sapiens. The experiment in a line: Ex vivo histamine H3 receptor occupancy in human assessed as plasma concentration required to cause maximal receptor occupancy. Format: functional.
A short description of data set [12]: Metabolic stability in Sprague-Dawley rat liver microsomes assessed as compound remaining at 1 uM after 15 mins. To be noted: read-out: Stability. Format: ADME. A digest of the protocol:
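Rat liver microsomes incubated with compound for 15 min. Stability expressed as percent of parent remaining.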
(In general: Microsomes from liver hold many membrane-bound enzymes, among them those of drug oxidation.)

Data set [13] is described as follows: Tmax in po dosed human. Format: ADME, organism-based. As to conditions: in vivo. Summed up: as §2
The next data set is filed under the species Canis familiaris. The experiment in a line: Toxicity in dog assessed as phospholipidosis. Type of data set: organism-based, Canis lupus familiaris. To be noted: in vivo.
A short description of data set [14]: Metabolic stability in human liver microsomes assessed as compound remaining at 1 uM after 15 mins. Format: ADME. To be noted: read-out: Stability. Summed up: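 Compound incubated with human liver microsomes for 15 min. Read-out is percent parent remaining.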
A short description of data set [15]: Inhibition of CYP450 in human liver microsomes. Type of data set: ADME.
The subject of data set [16] is Rattus norvegicus. The experiment in a line: Ex vivo histamine H3 receptor occupancy in Sprague-Dawley rat striatum at 10 mg/kg, sc by autoradiographic analysis. Format: functional. A digest of the protocol:
(§3)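 Ex vivo H3 receptor occupancy measured after 10 mg/kg subcutaneous dosing in rats. Plasma Cmax was determined in parallel.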

For data set [17], the species on record is Rattus norvegicus. Nature of the data set: Toxicity in rat assessed as phospholipidosis. To be noted: in vivo.
The species named for data set [18] is Rattus norvegicus. Nature of the data set: Toxicity in rat assessed as phospholipidosis. Type of data set: organism-based. To be noted: in vivo.
For data set [19], the system named is Rattus norvegicus. The experiment in a line: Ex vivo histamine H3 receptor occupancy in Sprague-Dawley rat striatum assessed as maximum plasma concentration required to cause >80% receptor occupancy at 10 mg/kg, sc. Type of data set: functional. Summed up: as §3

pIC50: −log10 of the molar value.

Sequence of Voltage-gated inwardly rectifying potassium channel KCNH2 (Q12809 whole entry): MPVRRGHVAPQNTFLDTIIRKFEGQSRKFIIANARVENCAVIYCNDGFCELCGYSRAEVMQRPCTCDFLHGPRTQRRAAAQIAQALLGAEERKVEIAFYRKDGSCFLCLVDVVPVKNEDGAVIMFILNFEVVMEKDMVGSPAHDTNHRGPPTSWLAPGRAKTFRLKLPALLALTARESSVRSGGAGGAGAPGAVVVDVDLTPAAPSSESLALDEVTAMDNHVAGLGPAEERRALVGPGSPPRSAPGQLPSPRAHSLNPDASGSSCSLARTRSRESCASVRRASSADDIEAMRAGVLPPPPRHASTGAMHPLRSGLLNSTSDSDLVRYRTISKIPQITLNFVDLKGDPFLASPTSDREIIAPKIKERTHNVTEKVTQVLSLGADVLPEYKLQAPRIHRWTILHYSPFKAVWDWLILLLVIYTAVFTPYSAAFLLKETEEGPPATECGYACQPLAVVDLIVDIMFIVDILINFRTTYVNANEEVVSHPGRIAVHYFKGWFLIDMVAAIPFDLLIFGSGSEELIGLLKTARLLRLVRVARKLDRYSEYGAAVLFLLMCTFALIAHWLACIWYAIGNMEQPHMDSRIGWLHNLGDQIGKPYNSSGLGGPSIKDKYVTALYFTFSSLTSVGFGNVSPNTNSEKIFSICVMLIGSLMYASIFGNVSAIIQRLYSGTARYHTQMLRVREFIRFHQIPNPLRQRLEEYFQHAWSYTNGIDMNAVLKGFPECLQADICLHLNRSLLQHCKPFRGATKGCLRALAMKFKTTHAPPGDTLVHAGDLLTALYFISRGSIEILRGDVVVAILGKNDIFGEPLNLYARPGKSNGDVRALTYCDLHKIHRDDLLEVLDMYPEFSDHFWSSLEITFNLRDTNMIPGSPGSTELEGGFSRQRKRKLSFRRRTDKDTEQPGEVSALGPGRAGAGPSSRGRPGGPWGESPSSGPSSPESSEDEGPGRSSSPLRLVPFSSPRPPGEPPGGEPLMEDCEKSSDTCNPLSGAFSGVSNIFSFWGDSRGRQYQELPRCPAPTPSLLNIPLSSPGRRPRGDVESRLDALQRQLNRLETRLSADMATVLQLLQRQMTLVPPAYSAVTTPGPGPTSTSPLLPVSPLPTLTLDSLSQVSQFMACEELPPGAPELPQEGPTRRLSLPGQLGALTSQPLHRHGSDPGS

What is called half-life is the time in which the quantity being followed falls by half. As usually defined, the pIC50 is −log10 of the IC50, conventionally taken in molar units. High values mean a small IC50, low ones a large IC50. One may read the Papp A→B as how fast a substance crosses the layer from the apical side. For orientation: clearance means a measure of how efficiently the substance is removed, as volume per time. Low values mean a low capacity for elimination, high ones a high capacity for elimination. As usually defined, the Papp B→A is the apparent permeability from the basolateral to the apical side of a cell layer. In turn, `CC(C)N1CCN(C(=O)c2ccc(CN3CCCCC3)cc2)CC1` gave a half-life in data set [1] of 20 h. Moreover, the pIC50 in data set [2] was less than 4.52. The Activity result in data set [3] is reported as “Not Active”. In addition, the apparent permeability from apical to basolateral (Papp A→B) at 1 h, 10 µM in [4] was found to be 12.4 ×10⁻⁶ cm/s. Moreover, the concentration at 1 h in data set [5] was determined as 480 nM. Further, in [6], the bioavailability is 52%. In addition, the clearance in data set [7] is 26.1 mL/min/kg. The Papp B→A at 10 µM in [8] amounted to 14.8 ×10⁻⁶ cm/s. In addition, the Vd in data set [9] came to 39.4 L/kg. In the data set on Rattus norvegicus [10], this compound displayed an Occ of 90%.
In general, Tmax refers to the time from dosing to the highest level. With `Cl.O=C(c1ccc(CN2CCOCC2)cc1)N1CCN(C2CC2)CC1`, the half-life in data set [1] was 0.9 h; in data set [11] it was 13.9 h. For the same compound, the Activity in the data set listed under Homo sapiens is 200 ng/mL; in [3], “Not Active”; in the data set filed under Canis familiaris, “Non-toxic”; in the data set listed under Rattus norvegicus [17], “Non-toxic”; in the data set listed under Rattus norvegicus [18], “Non-toxic”; in the data set with Rattus norvegicus [19], 1933 ng/mL. In addition, the remaining at 0.25 h, 1 µM worked out at 44.1% in data set [12] and 96.1% in data set [14]. Further, the negative logarithm of the IC50 (pIC50) in data set [2] is less than 5.00. In data set [4], the Papp A→B at 1 h, 10 µM turned out to be 108 ×10⁻⁶ cm/s. In addition, the Tmax in [13] is 0.5 h. Besides, in [5], the concentration at 1 h is 2540 nM. Also, the bioavailability in data set [6] is 112%. Also, the “inhibition (INH)” value in data set [15] is given as “Not Active”. The clearance in data set [7] amounted to 21.6 mL/min/kg. Further, the Occ in the data set on Rattus norvegicus [16] is recorded as more than 80%; with Rattus norvegicus [10], 58%. Also, the Papp B→A at 10 µM in data set [8] was found to be 37.8 ×10⁻⁶ cm/s. Further, in [9], the Vd worked out at 1.7 L/kg.
In [1], `O=C(c1ccc(CN2CCC(F)CC2)cc1)N1CCN(C2CCC2)CC1` showed a half-life of 2.1 h. The compound also had a pIC50 in [2] of less than 5.00. In addition, in [6], the bioavailability amounted to 31%. In [7], the clearance turned out to be 113 mL/min/kg. The Vd in data set [9] was determined as 20.3 L/kg.
